Consider 13 compounds from ChEMBL document CHEMBL1126697, “Bis(heteroaryl)piperazine (BHAP) reverse transcriptase inhibitors: structure-activity relationships of novel substituted indole analogues and the identification of 1-[(5-methanesulfonamido-1H-indol-2-yl)-carbonyl]-4-[3- [(1-methylethyl)amino]-pyridinyl]piperazine monomethanesulfonate (U-90152S), a …” (J Med Chem, 1993).

For one test, the target named is Human immunodeficiency virus type 1 reverse transcriptase (Human immunodeficiency virus 1) (UniProt Q72547). The test is described as follows: In vitro inhibition of HIV-1 reverse transcriptase at 100 uM.
Conditions: not given
Consider `CC(C)Nc1cccnc1N1CCN(C(=O)c2cc3ccc(O)cc3[nH]2)CC1`, for which the inhibition (in general, the share of the control response that was lost under treatment) was 97%.

Compound `CC(C)Nc1cccnc1N1CCN(C(=O)c2cc3ccc(C#N)cc3[nH]2)CC1` gave an inhibition of 74%.

For the compound `Cc1ccc2[nH]c(C(=O)N3CCN(c4ncccc4NC(C)C)CC3)cc2c1`, the inhibition worked out at 68%.

For `CC(C)Nc1cccnc1N1CCN(C(=O)c2cc3cc(O)ccc3[nH]2)CC1`, the inhibition is 98%.

`CC(C)Nc1cccnc1N1CCN(C(=O)c2cc3ccccc3[nH]2)CC1` came in with an inhibition of 96%.

`CC(C)Nc1cccnc1N1CCN(C(=O)c2cc3ccc(F)cc3[nH]2)CC1` showed an inhibition of 96%.

`CC(C)Nc1cccnc1N1CCN(C(=O)c2cc3ccc(OS(C)(=O)=O)cc3[nH]2)CC1` gave an inhibition of 97%.

With `CC(C)Nc1cccnc1N1CCN(C(=O)c2cc3ccc(NS(C)(=O)=O)cc3[nH]2)CC1`, the inhibition is 98%.

Take `COc1ccc2cc(C(=O)N3CCN(c4ncccc4NC(C)C)CC3)[nH]c2c1`: the inhibition was found to be 97%.

Consider `CCNc1cccnc1N1CCN(C(=O)c2cc3ccccc3[nH]2)CC1`, for which the inhibition turned out to be 96%.

`CC(C)Nc1cccnc1N1CCN(C(=O)c2cc3ccc(C=O)cc3[nH]2)CC1` yielded an inhibition of 94%.

As to `CC(C)Nc1cccnc1N1CCN(C(=O)c2cc3ccc(OCc4ccccc4)cc3[nH]2)CC1`, the inhibition is 65%.

`CCc1cc(NCc2nc3c(Cl)ccc(Cl)c3o2)c(O)nc1C` [L-697661] yielded an inhibition of 98%.

For a further test, the system named is Human immunodeficiency virus 1. The test is described as follows: Inhibition of HIV-1 D34 replication in human peripheral blood mononuclear cells. Type of test: functional. The note with it: read-out: ED50 (the source's name). The gist of the method: (§1)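 PBMC (1×10^6 cells) infected with inoculum containing 1 ng p24 of HIV-1 D34 isolate. Supernatant p24 measured 4 days after infection. Four drug concentrations, 10-fold dilution series. ED50 given as a range when it fell between dilutions. Viability by mitogen-stimulated cell proliferation. Mesylate salts used in this assay.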
`Cc1ccc2[nH]c(C(=O)N3CCN(c4ncccc4NC(C)C)CC3)cc2c1`: the EC50 was determined as 10 nM.

In the case of `CC(C)Nc1cccnc1N1CCN(C(=O)c2cc3cc(O)ccc3[nH]2)CC1`, the EC50 came out at 1 nM.

On to `CC(C)Nc1cccnc1N1CCN(C(=O)c2cc3ccccc3[nH]2)CC1`, for which the EC50 was 1 nM.

For `CC(C)Nc1cccnc1N1CCN(C(=O)c2cc3ccc(F)cc3[nH]2)CC1`, the EC50 is 1 nM.

For the compound `CC(C)Nc1cccnc1N1CCN(C(=O)c2cc3ccc(NS(C)(=O)=O)cc3[nH]2)CC1`, the EC50 turned out to be 0.1 nM.

Turning to `COc1ccc2cc(C(=O)N3CCN(c4ncccc4NC(C)C)CC3)[nH]c2c1`, the EC50 worked out at 10 nM.

For `CCNc1cccnc1N1CCN(C(=O)c2cc3ccccc3[nH]2)CC1`, the EC50 is 10 nM.

As to `CC(C)Nc1cccnc1N1CCN(C(=O)c2cc3ccc(C=O)cc3[nH]2)CC1`, the EC50 stood at 0.1 nM.

`CC(C)Nc1cccnc1N1CCN(C(=O)c2cc3ccc(OCc4ccccc4)cc3[nH]2)CC1`: the EC50 was 100 nM.

With `CCc1cc(NCc2nc3c(Cl)ccc(Cl)c3o2)c(O)nc1C` [L-697661], the EC50 is less than 0.1 nM.

The next test relates to MT2. The test is described as follows: Cytotoxic concentration against MT-2 cells. Type of test: functional. The note with it: Homo sapiens. The gist of the method: (§2)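 HIV-1 IIIb infected MT-2 cells at multiplicity of infection 0.001. Syncytium formation scored 4 days post-infection, at peak viral cytopathic effect. Three drug concentrations, 10-fold dilution series. ED50 given as a range when it fell between dilutions. Viability by trypan blue exclusion.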
`CC(C)Nc1cccnc1N1CCN(C(=O)c2cc3ccc(O)cc3[nH]2)CC1`: the CC50 (as a rule, the concentration giving 50% cytotoxicity) is more than 10 µM.

For `CC(C)Nc1cccnc1N1CCN(C(=O)c2cc3ccc(C#N)cc3[nH]2)CC1`, the cytotoxic concentration (CC50) is more than 10 µM.

On to `Cc1ccc2[nH]c(C(=O)N3CCN(c4ncccc4NC(C)C)CC3)cc2c1`, for which the CC50 was more than 10 µM.

The compound `CC(C)Nc1cccnc1N1CCN(C(=O)c2cc3cc(O)ccc3[nH]2)CC1` returned a CC50 of more than 10 µM.

In turn, `CC(C)Nc1cccnc1N1CCN(C(=O)c2cc3ccccc3[nH]2)CC1` registered a half-maximal cytotoxic concentration (CC50) of more than 10 µM.

In the case of `CC(C)Nc1cccnc1N1CCN(C(=O)c2cc3ccc(F)cc3[nH]2)CC1`, the CC50 is more than 10 µM.

In turn, `CC(C)Nc1cccnc1N1CCN(C(=O)c2cc3ccc(OS(C)(=O)=O)cc3[nH]2)CC1` displayed a CC50 of more than 10 µM.

`CC(C)Nc1cccnc1N1CCN(C(=O)c2cc3ccc(NS(C)(=O)=O)cc3[nH]2)CC1` showed a CC50 of more than 10 µM.

For `COc1ccc2cc(C(=O)N3CCN(c4ncccc4NC(C)C)CC3)[nH]c2c1`, the CC50 was more than 10 µM.

For `CCNc1cccnc1N1CCN(C(=O)c2cc3ccccc3[nH]2)CC1`, the 50% cytotoxic concentration (CC50) was more than 10 µM.

For the compound `CC(C)Nc1cccnc1N1CCN(C(=O)c2cc3ccc(C=O)cc3[nH]2)CC1`, the CC50 is more than 10 µM.

In turn, `CC(C)Nc1cccnc1N1CCN(C(=O)c2cc3ccc(OCc4ccccc4)cc3[nH]2)CC1` gave a CC50 of more than 10 µM.

For the compound `CCc1cc(NCc2nc3c(Cl)ccc(Cl)c3o2)c(O)nc1C` [L-697661], the CC50 is more than 10 µM.

Test system in the next test: not listed separately
The test is described as follows: Cytotoxic concentration against PBMC cells. The test is classed as functional. The note with it: Homo sapiens. The gist of the method:
as §1
For `CC(C)Nc1cccnc1N1CCN(C(=O)c2cc3ccc(O)cc3[nH]2)CC1`, the CC50 is more than 10 µM.

The compound `CC(C)Nc1cccnc1N1CCN(C(=O)c2cc3ccc(C#N)cc3[nH]2)CC1` displayed a CC50 of more than 10 µM.

With `Cc1ccc2[nH]c(C(=O)N3CCN(c4ncccc4NC(C)C)CC3)cc2c1`, the CC50 is more than 10 µM.

Take `CC(C)Nc1cccnc1N1CCN(C(=O)c2cc3cc(O)ccc3[nH]2)CC1`: the CC50 is more than 10 µM.

`CC(C)Nc1cccnc1N1CCN(C(=O)c2cc3ccccc3[nH]2)CC1`: the CC50 was more than 10 µM.

Consider `CC(C)Nc1cccnc1N1CCN(C(=O)c2cc3ccc(F)cc3[nH]2)CC1`, for which the CC50 was more than 10 µM.

The compound `CC(C)Nc1cccnc1N1CCN(C(=O)c2cc3ccc(OS(C)(=O)=O)cc3[nH]2)CC1` came in with a CC50 of more than 10 µM.

Take `CC(C)Nc1cccnc1N1CCN(C(=O)c2cc3ccc(NS(C)(=O)=O)cc3[nH]2)CC1`: the CC50 was more than 10 µM.

Compound `COc1ccc2cc(C(=O)N3CCN(c4ncccc4NC(C)C)CC3)[nH]c2c1` registered a CC50 of more than 10 µM.

Regarding `CCNc1cccnc1N1CCN(C(=O)c2cc3ccccc3[nH]2)CC1`, the CC50 was more than 10 µM.

On to `CC(C)Nc1cccnc1N1CCN(C(=O)c2cc3ccc(C=O)cc3[nH]2)CC1`, for which the CC50 was more than 10 µM.

Turning to `CC(C)Nc1cccnc1N1CCN(C(=O)c2cc3ccc(OCc4ccccc4)cc3[nH]2)CC1`, the CC50 is more than 10 µM.

With `CCc1cc(NCc2nc3c(Cl)ccc(Cl)c3o2)c(O)nc1C` [L-697661], the 50% cytotoxic concentration (CC50) is more than 10 µM.

In a further test the test system is Human immunodeficiency virus 1. The test is described as follows: Inhibition of HIV-1 IIIB replication in MT2 (human lymphocyte) cells. Type of test: functional. To be noted: Human immunodeficiency virus 1, MT2; read-out: ED50 (the source's name). In a few lines:
as §2
With `Cc1ccc2[nH]c(C(=O)N3CCN(c4ncccc4NC(C)C)CC3)cc2c1`, the EC50 was 260 nM.

For `CC(C)Nc1cccnc1N1CCN(C(=O)c2cc3cc(O)ccc3[nH]2)CC1`, the EC50 is less than 260 nM.

In the case of `CC(C)Nc1cccnc1N1CCN(C(=O)c2cc3ccccc3[nH]2)CC1`, the EC50 came out at 300 nM.

For the compound `CC(C)Nc1cccnc1N1CCN(C(=O)c2cc3ccc(F)cc3[nH]2)CC1`, the EC50 stood at 260 nM.

For `CC(C)Nc1cccnc1N1CCN(C(=O)c2cc3ccc(NS(C)(=O)=O)cc3[nH]2)CC1`, the EC50 is less than 20 nM.

Take `COc1ccc2cc(C(=O)N3CCN(c4ncccc4NC(C)C)CC3)[nH]c2c1`: the EC50 is less than 250 nM.

Consider `CCNc1cccnc1N1CCN(C(=O)c2cc3ccccc3[nH]2)CC1`, for which the EC50 was 300 nM.

As for `CC(C)Nc1cccnc1N1CCN(C(=O)c2cc3ccc(C=O)cc3[nH]2)CC1`, the EC50 was less than 260 nM.

For the compound `CCc1cc(NCc2nc3c(Cl)ccc(Cl)c3o2)c(O)nc1C` [L-697661], the EC50 is less than 300 nM.

In the next test the target is Human immunodeficiency virus type 1 reverse transcriptase (Human immunodeficiency virus 1, UniProt Q72547). The test is described as follows: In vitro inhibition of HIV-1 reverse transcriptase.
Conditions: not given
In the case of `CC(C)Nc1cccnc1N1CCN(C(=O)c2cc3ccc(O)cc3[nH]2)CC1`, it took 1200 nM to reach half-maximal inhibition (IC50).

As to `CC(C)Nc1cccnc1N1CCN(C(=O)c2cc3ccc(C#N)cc3[nH]2)CC1`, the IC50 (usually the point on the concentration scale where inhibition reaches its midpoint) turned out to be 3900 nM.

In turn, `Cc1ccc2[nH]c(C(=O)N3CCN(c4ncccc4NC(C)C)CC3)cc2c1` yielded a 50% inhibitory concentration (IC50) of 34000 nM.

`CC(C)Nc1cccnc1N1CCN(C(=O)c2cc3cc(O)ccc3[nH]2)CC1` yielded an IC50 of 1300 nM.

As to `CC(C)Nc1cccnc1N1CCN(C(=O)c2cc3ccccc3[nH]2)CC1`, the midpoint of inhibition, the IC50, lay at 1200 nM.

As to `CC(C)Nc1cccnc1N1CCN(C(=O)c2cc3ccc(F)cc3[nH]2)CC1`, inhibition was half-maximal at 4400 nM (IC50).

In turn, `CC(C)Nc1cccnc1N1CCN(C(=O)c2cc3ccc(OS(C)(=O)=O)cc3[nH]2)CC1` registered a half-maximal inhibitory concentration (IC50) of 2200 nM.

Consider `CC(C)Nc1cccnc1N1CCN(C(=O)c2cc3ccc(NS(C)(=O)=O)cc3[nH]2)CC1`, for which the IC50 came out at 500 nM.

In turn, `COc1ccc2cc(C(=O)N3CCN(c4ncccc4NC(C)C)CC3)[nH]c2c1` gave a half-maximal inhibitory concentration (IC50) of 1300 nM.

For the compound `CCNc1cccnc1N1CCN(C(=O)c2cc3ccccc3[nH]2)CC1`, it took 4000 nM to reach half-maximal inhibition (IC50).

With `CC(C)Nc1cccnc1N1CCN(C(=O)c2cc3ccc(C=O)cc3[nH]2)CC1`, the IC50 was determined as 1400 nM.

In turn, `CC(C)Nc1cccnc1N1CCN(C(=O)c2cc3ccc(OCc4ccccc4)cc3[nH]2)CC1` showed an IC50 of 37000 nM.

As for `CCc1cc(NCc2nc3c(Cl)ccc(Cl)c3o2)c(O)nc1C` [L-697661], 2700 nM corresponded to half-maximal inhibition (IC50).
